Reference: ChEMBL document CHEMBL1142740, “Pyrroloquinolone PDE5 inhibitors with improved pharmaceutical profiles for clinical studies on erectile dysfunction” (J Med Chem, 2005)

Columns and labels:
RFL-6 [1] = assay: Ratio of inhibitory constant against phosphodiesterase 1 and phosphodiesterase 5 in rat fetal lung fibroblast (RFL-6) cells; type: cell-based
RFL-6 [2] = assay: Ratio of inhibitory constant against cone phosphodiesterase 6 and phosphodiesterase 5 in rat fetal lung fibroblast (RFL-6) cells; type: cell-based
RFL-6 [3] = assay: Ratio of inhibitory constant against rod phosphodiesterase 6 and phosphodiesterase 5 in rat fetal lung fibroblast (RFL-6) cells; type: cell-based
[4] = molecular target: T1, cGMP-specific 3',5'-cyclic phosphodiesterase (Rattus norvegicus, UniProt O54735); assay: Inhibition of phosphodiesterase 5 in rat fetal lung fibroblast (RFL-6) cells; type: cell-based
RFL-6 [5] = assay: Ratio of inhibitory constant against phosphodiesterase 2 and phosphodiesterase 5 in rat fetal lung fibroblast (RFL-6) cells; type: cell-based
RFL-6 [6] = assay: Ratio of inhibitory constant against phosphodiesterase 4 and phosphodiesterase 5 in rat fetal lung fibroblast (RFL-6) cells; type: cell-based
RFL-6 [7] = assay: Ratio of inhibitory constant against phosphodiesterase 3 and phosphodiesterase 5 in rat fetal lung fibroblast (RFL-6) cells; type: cell-based
[8] = molecular target: T1, cGMP-specific 3',5'-cyclic phosphodiesterase; assay: Inhibitory concentration against phosphodiesterase 5 in rat fetal lung fibroblast (RFL-6) cells; type: cell-based
[9] = molecular target: cGMP-specific 3',5'-cyclic phosphodiesterase (Rattus norvegicus) (UniProt O54735); assay: pKa value for phosphodiesterase 5 in rat fetal lung fibroblast (RFL-6) cells; type: functional, cell-based
[10] = (§1) Oral bioavailability in rat; type: ADME, organism-based; conditions: in vivo
Summary of the method: (§2)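 Male Sprague-Dawley rats, male beagle dogs and male rhesus monkeys, three per group. The oral arm received 30 mg/kg in 0.5% methylcellulose; the iv arm received 3.0 mg/kg in 20% HPBCD. Blood was drawn at 0, 0.5, 1, 2, 4, 6 and 24 h, and plasma drug was quantified by LC/MS. Bioavailability is reported as value and standard deviation.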

Canis familiaris = assay: Effect on intracavernosal pressure after i.v. administration in electrically stimulated dogs; type: functional; conditions: Canis lupus familiaris, iv
RFL-6 [11] = assay: Ratio of binding affinity towards phosphodiesterase 4 and phosphodiesterase 5 in rat fetal lung fibroblast (RFL-6) cells; type: cell-based
[12] = Oral bioavailability in dog; type: ADME, organism-based, Canis lupus familiaris; conditions: in vivo; summary of the method: as §2
[13] = Oral bioavailability in monkey was determined; type: ADME, organism-based; conditions: cercopithecidae, in vivo; summary of the method: as §2
[14] = molecular target: cGMP-specific 3',5'-cyclic phosphodiesterase (Rattus norvegicus) (UniProt O54735); conditions: RFL-6
[15] = as §1; type: ADME, organism-based; conditions: in vivo; summary of the method: as §2; remark: listed apart in the source

Row | SMILES | Selectivity (RFL-6 [1]) | Selectivity (RFL-6 [2]) | Selectivity (RFL-6 [3]) | Ki [4] [nM] | Selectivity (RFL-6 [5]) | Selectivity (RFL-6 [6]) | Selectivity (RFL-6 [7]) | IC50 [8] [nM] | pka [9] | bioavailability [10] [%] | ED50 (Canis familiaris) [µg/kg] | Selectivity (RFL-6 [11]) | bioavailability [12] [%] | bioavailability [13] [%] | Pka [14] | bioavailability [15] [%] | pKa [9]
1 | Oc1c2c(nc3ccccc13)C(c1ccc3c(c1)OCO3)N(c1ncc(-c3cccnc3)cn1)C2 (stereo unspecified) | > 15000 | 7.6 | 9.3 | 0.29 | > 15000 | > 2500 | > 15000 |  |  |  |  |  |  |  |  |  | 
2 | Oc1c2c(nc3ccccc13)C(c1ccc3c(c1)CCO3)N(c1ncc(Br)cn1)C2 (stereo unspecified) | > 15000 | 39.2 | 35.7 |  | > 15000 | > 2500 | > 15000 | 1.9 |  |  |  |  |  |  |  |  | 
3 | Oc1c2c(nc3ccccc13)C(c1ccc3c(c1)CCO3)N(c1ccc(-c3cncn3Cc3ccccc3)cn1)C2 (stereo unspecified) | > 15000 | 68.9 | 57.6 | 0.17 | > 15000 | > 2500 | 4560 |  |  |  |  |  |  |  |  |  | 
4 | Oc1c2c(nc3ccccc13)C(c1ccc3c(c1)CCO3)N(c1ccccn1)C2 (stereo unspecified) | > 15000 | 237 | 219 |  | > 15000 | > 2500 | > 15000 |  | 5 |  |  |  |  |  |  |  | 
5 | COc1ccc(-c2cnc(N3Cc4c(nc5ccccc5c4O)C3c3ccc4c(c3)CCO4)nc2)cc1 (stereo unspecified) |  |  |  | 0.52 |  |  |  |  |  |  |  |  |  |  |  |  | 
6 | Cc1ncc(-c2cnc(N3Cc4c(nc5ccccc5c4O)C3c3ccc4c(c3)CCO4)nc2)n1C (stereo unspecified) | > 15000 | 219 | 237 | 0.24 | > 15000 | > 2500 | > 15000 |  |  | 0 |  |  |  |  |  |  | 
7 | Oc1c2c(nc3ccccc13)C(c1ccc3c(c1)OCO3)N(c1ccc(-n3ccnc3)cc1)C2 (stereo unspecified) | > 15000 | 13.2 | 20.1 |  | > 4870 | > 2500 | > 10300 | 1.75 |  |  |  |  |  |  |  |  | 
8 | Oc1c2c(nc3ccccc13)[C@@H](c1ccc3c(c1)CCO3)N(c1ncc(-c3ccccn3)cn1)C2 | > 15000 | 67 | 99 | 0.019 | > 15000 | > 2500 | > 15000 |  |  |  | 8.03 |  |  |  |  |  | 
9 | Cn1cncc1-c1ccc(N2Cc3c(nc4ccccc4c3O)C2c2ccc3c(c2)CCO3)nc1 (stereo unspecified) | > 15000 | 10.3 | 2.6 | 0.33 | > 15000 |  | > 15000 |  |  |  |  | > 2500 |  |  |  |  | 
10 | Oc1c2c(nc3ccccc13)[C@@H](c1ccc3c(c1)CCO3)N(c1ccccn1)C2 | > 15000 | 106 | 173 | 0.12 | > 15000 | > 2500 | > 15000 |  |  |  | 9.85 |  | 69 | 40 |  |  | 
11 | Oc1c2c(nc3ccccc13)C(c1ccc3c(c1)CCO3)N(c1ccc(-c3ccccn3)nc1)C2 (stereo unspecified) | > 15000 |  |  | 6.43 | > 15000 | > 2500 | > 15000 |  |  |  |  |  |  |  |  |  | 
12 | Oc1c2c(nc3ccccc13)C(c1ccc3occc3c1)N(c1ncc(-c3ccccn3)cn1)C2 (stereo unspecified) | 15000 | 22.3 | 22.6 | 0.19 | > 15000 | 2500 | > 15000 |  |  |  |  |  |  |  |  |  | 
13 | CCCc1nn(C)c2c(=O)[nH]c(-c3cc(S(=O)(=O)N4CCN(C)CC4)ccc3OCC)nc12 |  |  |  |  |  |  |  |  |  |  | 5.1 |  |  |  |  |  | 
14 | Oc1c2c(nc3ccccc13)C(c1ccc3c(c1)CCO3)N(c1ncc(-c3cccnc3)cn1)C2 (stereo unspecified) | > 15000 | 66.5 | 127 | 0.36 | > 15000 | > 2500 | > 15000 |  |  |  |  |  |  |  |  |  | 
15 | Oc1c2c(nc3ccccc13)C(c1ccc3c(c1)CCO3)N(c1ncc(-c3ccccn3)cn1)C2 (stereo unspecified) | > 15000 |  |  |  | > 15000 |  | > 15000 |  |  | 31.3 |  |  |  |  | 9.24 |  | 
16 | Oc1c2c(nc3ccccc13)C(c1ccc3c(c1)CCO3)N(c1ccc(-c3ccccn3)cn1)C2 (stereo unspecified) | > 15000 | 69.2 | 93 | 0.15 | > 15000 | > 2500 | > 15000 |  |  | 39 |  |  |  |  |  |  | 
17 | CN1CC(=O)N2[C@H](c3ccc4c(c3)OCO4)c3[nH]c4ccccc4c3C[C@@H]2C1=O | > 2000 | 1000 |  | 5 | > 2000 | > 2000 | > 2000 |  |  |  |  |  |  |  |  |  | 
18 | Oc1c2c(nc3ccccc13)C(c1ccc3c(c1)CCO3)N(c1ncc(-c3ccncc3)cn1)C2 (stereo unspecified) | > 15000 | 12.1 | 10.5 | 0.22 | > 15000 | > 2500 | > 15000 |  |  |  |  |  |  |  |  |  | 
19 | CCN(CC)CCOc1ccc(-c2cnc(N3Cc4c(nc5ccccc5c4O)C3c3ccc4c(c3)CCO4)nc2)cc1 (stereo unspecified) |  |  |  | 0.53 |  |  |  |  |  |  |  |  |  |  |  |  | 
20 | Cc1ncc(-c2cnc(N3Cc4c(nc5ccccc5c4O)C3c3ccc4c(c3)CCO4)nc2)n1Cc1ccccc1 (stereo unspecified) | > 15000 | 359 | 366 | 0.24 | > 15000 | > 2500 | > 15000 |  |  |  |  |  |  |  |  |  | 
21 | Oc1c2c(nc3ccccc13)C(c1ccc3c(c1)CCO3)N(c1ccc(-n3ccnc3)cc1)C2 (stereo unspecified) | > 15000 | 1840 | 499 | 0.51 | > 15000 | > 2500 | > 15000 |  |  |  |  |  |  |  |  |  | 
22 | O=c1c2c([nH]c3ccccc13)C(c1ccc3c(c1)CCO3)N(c1ccccn1)C2 (stereo unspecified) |  |  |  | 0.65 |  |  |  |  |  | 38 |  |  |  |  |  | 38 | 
23 | Oc1c2c(nc3ccccc13)C(c1ccc3c(c1)CCO3)N(c1ncccn1)C2 (stereo unspecified) | > 15000 | 310 | 755 |  | > 15000 | > 2500 | > 15000 |  |  | 12 |  |  |  |  |  |  | 4.4
